Source: ChEMBL document CHEMBL1926618, “Homosecoiridoids from the flower buds of Lonicera japonica” (2011)
Activity calls are given as the source filed them. No cut-off for these calls is given here.

How the values were obtained:
Bel-7402 = experiment: Cytotoxicity against human Bel7402 cells at 10 uM after 96 hrs by MTT assay; format: functional, cell-based
MCF7 = experiment: Cytotoxicity against human MCF7 cells at 10 uM after 96 hrs by MTT assay; format: functional, cell-based
HCT-8 = experiment: Cytotoxicity against human HCT8 cells at 10 uM after 96 hrs by MTT assay; format: functional, cell-based
BGC-823 = experiment: Cytotoxicity against human BGC823 cells at 10 uM after 96 hrs by MTT assay; format: functional, cell-based
[1] = Antiinflammatory activity in rat polymorphonuclear leukocytes assessed as inhibition of platelet-activating factor-induced glucuronidase release at 10 uM preincubated for 15 mins before challenge by spectrophotometry; format: functional
PC-12 = experiment: Neuroprotective activity against glutamate-induced neurotoxicity in rat PC12 cells at 10 uM preincubated for 24 hrs prior challenge measured after 24 hrs by MTT assay; format: functional, cell-based
[2] = system: Human immunodeficiency virus 1; experiment: Antiviral activity against HIV1 infected in 293T cells at 10 uM pretreated for 15 mins prior infection measured after 48 hrs by luciferase reporter gene assay; format: functional, organism-based
Liver microsomes = experiment: Antioxidant activity against Fe2+-cystine induced lipid peroxidation in rat liver microsomes at 10 uM; format: functional; conditions: Microsome
[3] = biological target: T1, Tyrosine-protein phosphatase non-receptor type 1 (Homo sapiens) (UniProt P18031); experiment: Inhibition of GST-tagged human PTP1B PTPase activity using p-NPP as substrate at 10 uM after 10 mins by spectrophotometry
T1 sequence (whole entry): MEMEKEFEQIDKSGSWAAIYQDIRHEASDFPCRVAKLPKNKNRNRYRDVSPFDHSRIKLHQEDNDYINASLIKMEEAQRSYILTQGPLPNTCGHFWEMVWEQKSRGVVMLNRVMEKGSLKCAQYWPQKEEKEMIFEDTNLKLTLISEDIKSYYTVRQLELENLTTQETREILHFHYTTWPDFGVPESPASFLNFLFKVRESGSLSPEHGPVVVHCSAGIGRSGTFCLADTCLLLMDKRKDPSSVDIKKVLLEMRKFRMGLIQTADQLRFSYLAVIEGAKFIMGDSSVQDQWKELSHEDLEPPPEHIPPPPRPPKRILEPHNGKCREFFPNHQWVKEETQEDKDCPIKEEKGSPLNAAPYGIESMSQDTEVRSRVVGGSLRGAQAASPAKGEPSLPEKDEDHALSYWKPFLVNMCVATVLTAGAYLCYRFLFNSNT

KETR3 = experiment: Cytotoxicity against human Ketr3 cells at 10 uM after 96 hrs by MTT assay; format: functional, cell-based
A549 = experiment: Cytotoxicity against human A549 cells at 10 uM after 96 hrs by MTT assay; format: functional, cell-based
[4] = biological target: Signal transducer and activator of transcription 3 (Homo sapiens) (UniProt P40763); experiment: Inhibition of STAT-3 activity in HELF cells at 10 uM; format: cell-based
In short: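 HELF cells grown in DMEM with 10% FCS under humidified 5% CO2, transfected with pSTAT-3-TA-luc firefly luciferase reporter plasmid by lipofectamine 2000. After 24 h, treated in 5% FBS with compound or DMSO for 24 h. Luciferase activity read in cell lysates by luminometer; activity expressed relative to DMSO-treated transfected cells set at 100%.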

Chain of Signal transducer and activator of transcription 3 (Homo sapiens) (P40763 whole entry): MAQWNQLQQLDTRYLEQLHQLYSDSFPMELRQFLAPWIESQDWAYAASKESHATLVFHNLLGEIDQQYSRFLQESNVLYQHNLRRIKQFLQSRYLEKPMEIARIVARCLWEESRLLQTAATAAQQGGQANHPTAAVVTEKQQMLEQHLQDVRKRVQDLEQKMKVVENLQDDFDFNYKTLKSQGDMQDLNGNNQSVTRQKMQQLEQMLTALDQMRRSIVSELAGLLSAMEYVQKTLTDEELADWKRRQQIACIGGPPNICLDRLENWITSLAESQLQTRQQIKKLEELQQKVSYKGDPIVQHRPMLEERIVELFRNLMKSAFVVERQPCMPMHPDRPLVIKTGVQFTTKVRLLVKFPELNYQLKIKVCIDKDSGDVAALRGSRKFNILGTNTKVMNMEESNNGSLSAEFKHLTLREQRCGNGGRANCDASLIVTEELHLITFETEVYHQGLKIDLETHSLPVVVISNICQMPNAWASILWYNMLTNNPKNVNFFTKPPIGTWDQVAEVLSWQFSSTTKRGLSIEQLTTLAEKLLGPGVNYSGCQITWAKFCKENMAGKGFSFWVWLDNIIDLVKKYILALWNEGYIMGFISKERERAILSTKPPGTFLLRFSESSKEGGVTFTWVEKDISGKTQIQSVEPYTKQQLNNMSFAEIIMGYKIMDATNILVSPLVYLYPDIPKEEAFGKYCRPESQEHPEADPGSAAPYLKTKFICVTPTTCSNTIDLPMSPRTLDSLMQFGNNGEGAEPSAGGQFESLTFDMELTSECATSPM

Row | SMILES | Activity (Bel-7402) | Activity (MCF7) | Activity (HCT-8) | Activity (BGC-823) | inhibition at 10 µM [1] | Activity (PC-12) | Activity [2] | Activity (Liver microsomes) | inhibition [3] | Activity (KETR3) | Activity (A549) | inhibition [4]
1 | C=C[C@H]1[C@H](O[C@@H]2O[C@H](CO)[C@@H](O)[C@H](O)[C@H]2O)OC=C(C(=O)[O-])[C@H]1/C=C/c1ccc[n+](CC(=O)O)c1 [LONIJAPOSIDE K] | inactive | inactive | inactive | inactive | 54.6% | inactive | inactive | inactive | inactive | inactive | inactive | –
2 | O=C(O)C1=CO[C@@H](O[C@@H]2O[C@H](CO)[C@@H](O)[C@H](O)[C@H]2O)[C@H]2[C@@H]1C[C@@H]1C[C@H]2OC=C1c1ccccc1 [LONIPHENYRUVIRIDOSIDE A] | inactive | inactive | inactive | inactive | < 30% | inactive | inactive | inactive | inactive | inactive | inactive | 45.7%
3 | C=C[C@H]1[C@H](O[C@@H]2O[C@H](CO)[C@@H](O)[C@H](O)[C@H]2O)OC=C(C(=O)[O-])[C@H]1/C=C/c1ccc[n+](CCCC(=O)O)c1 [LONIJAPOSIDE M] | inactive | inactive | inactive | inactive | < 30% | inactive | inactive | inactive | inactive | inactive | inactive | –
4 | C=C[C@H]1[C@H](O[C@@H]2O[C@H](CO)[C@@H](O)[C@H](O)[C@H]2O)OC=C(C(=O)[O-])[C@H]1/C=C/c1ccc[n+](CCO)c1 [LONIJAPOSIDE I] | inactive | inactive | inactive | inactive | 72.1% | inactive | inactive | inactive | inactive | inactive | inactive | –
5 | C=C[C@H]1[C@H](O[C@@H]2O[C@H](CO)[C@@H](O)[C@H](O)[C@H]2O)OC=C(C(=O)O)[C@H]1/C=C/c1cc(C(=O)[O-])c[n+](CC)c1 [LONIJAPOSIDE F] | inactive | inactive | inactive | inactive | 87.6% | inactive | inactive | inactive | inactive | inactive | inactive | –
6 | C=C[C@H]1[C@H](O[C@@H]2O[C@H](CO)[C@@H](O)[C@H](O)[C@H]2O)OC=C(C(=O)O)[C@H]1/C=C/c1cc(C(=O)[O-])c[n+](CCCC(=O)O)c1 [DEMETHYL LONIJAPOSIDE A] | inactive | inactive | inactive | inactive | < 30% | inactive | inactive | inactive | inactive | inactive | inactive | –
7 | C=C[C@H]1[C@H](O[C@@H]2O[C@H](CO)[C@@H](O)[C@H](O)[C@H]2O)OC=C(C(=O)OC)[C@H]1/C=C/c1ccc[n+](CCO)c1 [LONIJAPOSIDE J] | inactive | inactive | inactive | inactive | < 30% | inactive | inactive | inactive | inactive | inactive | inactive | –
8 | C=C[C@H]1[C@H](O[C@@H]2O[C@H](CO)[C@@H](O)[C@H](O)[C@H]2O)OC=C(C(=O)OC)[C@H]1/C=C/c1cc(C(=O)[O-])c[n+](CC)c1 [LONIJAPOSIDE E] | inactive | inactive | inactive | inactive | < 30% | inactive | inactive | inactive | inactive | inactive | inactive | –
9 | C=C[C@H]1[C@H](O[C@@H]2O[C@H](CO)[C@@H](O)[C@H](O)[C@H]2O)OC=C(C(=O)[O-])[C@H]1/C=C/c1ccc[n+](CCC(=O)O)c1 [LONIJAPOSIDE L] | inactive | inactive | inactive | inactive | < 30% | inactive | inactive | inactive | inactive | inactive | inactive | –
10 | C=C[C@H]1[C@H](O[C@@H]2O[C@H](CO)[C@@H](O)[C@H](O)[C@H]2O)OC=C2C(=O)O[C@@H](/C(=C(/O)C(=O)O)c3ccccc3)C[C@H]21 [LONIPHENYRUVIRIDOSIDE B] | inactive | inactive | inactive | inactive | < 30% | inactive | inactive | inactive | inactive | inactive | inactive | 25.8%
11 | C[C@@H]1C(=O)O[C@H]2[C@H](O)[C@@]34[C@H]5C[C@@H](C(C)(C)C)[C@]36[C@@H](OC(=O)[C@@H]6O)O[C@@]4(C(=O)O5)[C@@]12O [GINKOLIDE B] | – | – | – | – | 84.3% | – | – | – | – | – | – | –
12 | C=C[C@H]1[C@H](O[C@@H]2O[C@H](CO)[C@@H](O)[C@H](O)[C@H]2O)OC=C(C(=O)O)[C@H]1C[C@H]1OC(=O)C(O)=C1c1ccccc1 [LONIPHENYRUVIRIDOSIDE D] | inactive | inactive | inactive | inactive | < 30% | inactive | inactive | inactive | inactive | inactive | inactive | 48.8%
13 | C=C[C@H]1[C@H](O[C@@H]2O[C@H](CO)[C@@H](O)[C@H](O)[C@H]2O)OC=C(C(=O)OC)[C@H]1/C=C/c1ccc[n+](CCCC(=O)[O-])c1 [LONIJAPOSIDE N] | inactive | inactive | inactive | inactive | < 30% | inactive | inactive | inactive | inactive | inactive | inactive | –
14 | C=C[C@H]1[C@H](O[C@@H]2O[C@H](CO)[C@@H](O)[C@H](O)[C@H]2O)OC=C(C(=O)OC)[C@H]1/C=C/c1cc(C(=O)[O-])c[n+](C)c1 [LONIJAPOSIDE G] | inactive | inactive | inactive | inactive | < 30% | inactive | inactive | inactive | inactive | inactive | inactive | –
15 | C=C[C@@H]1/C(=C\Cc2cc(C(=O)[O-])c[n+](CCCC(=O)O)c2)C(C(=O)OC)=CO[C@H]1O[C@@H]1O[C@H](CO)[C@@H](O)[C@H](O)[C@H]1O [LONIJAPOSIDE H] | inactive | inactive | inactive | inactive | 68.6% | inactive | inactive | inactive | inactive | inactive | inactive | –
